Where a SMILES comes first, the peptide text is derived from it. [ ]: non-standard residue; d: D form. The star is where a group is joined. Adenosine(5'-uronoyl) = Nc1ncnc2c1ncn2[C@@H]1O[C@H](C(=O)*)[C@@H](O)[C@H]1O; Ahx = NCCCCCC(=O)O

For test [1], the target named is Ribosomal protein S6 kinase beta-1 (Homo sapiens) (UniProt P23443). Briefly: Inhibition of p70S6K at 100 nM relative to control. In short, it runs like this:
(§1)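 Activity is expressed as percent inhibition versus control incubations lacking inhibitor. Values are means of duplicate determinations.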

Test [2] has as its target Rho-associated protein kinase 2 (Bos taurus) (UniProt Q28021). Nature of the test: Binding affinity to ROCK2 by fluorescence polarization assay.
Test [3] addresses Protein kinase C epsilon type (Homo sapiens) (UniProt Q02156). Briefly: Inhibition of PKCepsilon at 100 nM relative to control. In short, it runs like this:
as §1

Test [4] concerns the target cGMP-dependent protein kinase 1 (Homo sapiens) (UniProt Q13976). Briefly: Inhibition of PKG1 at 100 nM relative to control. In short, it runs like this:
as §1

In test [5] the target is Proto-oncogene tyrosine-protein kinase Src (Homo sapiens) (UniProt P12931). Nature of the test: Inhibition of SRC at 100 nM relative to control. In short, it runs like this: as §1
Proto-oncogene tyrosine-protein kinase Src (Homo sapiens), sequence (P12931 2-536 limits assumed): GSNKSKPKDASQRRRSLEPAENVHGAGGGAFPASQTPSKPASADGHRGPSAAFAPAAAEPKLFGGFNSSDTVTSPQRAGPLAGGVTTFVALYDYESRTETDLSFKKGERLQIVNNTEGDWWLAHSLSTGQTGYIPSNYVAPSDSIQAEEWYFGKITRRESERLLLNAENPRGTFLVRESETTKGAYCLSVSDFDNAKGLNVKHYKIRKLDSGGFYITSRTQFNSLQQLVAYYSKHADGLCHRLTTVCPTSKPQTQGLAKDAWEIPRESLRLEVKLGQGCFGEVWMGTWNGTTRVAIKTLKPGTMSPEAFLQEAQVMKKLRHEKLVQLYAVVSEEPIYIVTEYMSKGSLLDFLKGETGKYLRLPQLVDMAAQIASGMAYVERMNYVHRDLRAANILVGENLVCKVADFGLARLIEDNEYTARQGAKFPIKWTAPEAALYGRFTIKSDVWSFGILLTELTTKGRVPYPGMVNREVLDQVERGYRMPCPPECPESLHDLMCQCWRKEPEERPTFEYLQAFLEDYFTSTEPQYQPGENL
Test [6] deals with Protein kinase C zeta type (Homo sapiens) (UniProt Q05513). Nature of the test: Inhibition of PKCzeta at 100 nM relative to control. The method in brief:
as §1

Test [7] deals with Serine/threonine-protein kinase D2 (Homo sapiens) (UniProt Q9BZL6). Briefly: Inhibition of PKD2 at 100 nM relative to control. The method in brief: as §1
Serine/threonine-protein kinase D2 (Homo sapiens), sequence (Q9BZL6 whole entry): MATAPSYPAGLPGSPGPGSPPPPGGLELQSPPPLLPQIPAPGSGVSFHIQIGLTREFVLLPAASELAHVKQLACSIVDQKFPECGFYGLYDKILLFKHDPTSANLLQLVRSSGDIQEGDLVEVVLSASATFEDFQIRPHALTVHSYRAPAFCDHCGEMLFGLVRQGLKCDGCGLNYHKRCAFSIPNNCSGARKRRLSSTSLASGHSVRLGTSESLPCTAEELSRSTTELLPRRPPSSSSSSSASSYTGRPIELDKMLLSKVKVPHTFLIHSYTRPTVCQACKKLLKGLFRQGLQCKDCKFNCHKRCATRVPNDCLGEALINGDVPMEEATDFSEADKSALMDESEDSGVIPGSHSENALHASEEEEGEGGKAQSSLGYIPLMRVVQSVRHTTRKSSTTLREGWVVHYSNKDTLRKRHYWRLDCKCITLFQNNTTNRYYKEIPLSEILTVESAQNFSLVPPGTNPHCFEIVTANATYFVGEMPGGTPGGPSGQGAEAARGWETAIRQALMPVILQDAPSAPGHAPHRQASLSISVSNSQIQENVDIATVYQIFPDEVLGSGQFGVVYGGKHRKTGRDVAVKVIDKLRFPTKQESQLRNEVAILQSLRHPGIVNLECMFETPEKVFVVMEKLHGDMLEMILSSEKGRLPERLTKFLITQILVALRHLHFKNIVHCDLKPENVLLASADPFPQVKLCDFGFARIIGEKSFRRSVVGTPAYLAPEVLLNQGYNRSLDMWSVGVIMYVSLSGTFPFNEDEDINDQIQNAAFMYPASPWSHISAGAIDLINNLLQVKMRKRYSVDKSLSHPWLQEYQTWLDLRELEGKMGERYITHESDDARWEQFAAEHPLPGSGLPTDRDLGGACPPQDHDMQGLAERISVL
Test [8] has as its target Death-associated protein kinase 3 (Homo sapiens) (UniProt O43293). Briefly: Inhibition of DAPK3 at 100 nM relative to control. In short, it runs like this: as §1
Test [9] has as its target Calcium/calmodulin-dependent protein kinase type 1D (Homo sapiens) (UniProt Q8IU85). Nature of the test: Inhibition of CaMK1delta at 100 nM relative to control. The method in brief:
as §1

The target in test [10] is Protein kinase C beta type (Homo sapiens) (UniProt P05771). Nature of the test: Inhibition of PKCbeta2 at 100 nM relative to control. The method in brief:
as §1

Test [11] deals with Ribosomal protein S6 kinase alpha-3 (Homo sapiens) (UniProt P51812). Particulars: 100 nM.
Test [12] has as its target cAMP-dependent protein kinase catalytic subunit alpha (Homo sapiens, UniProt P17612). Nature of the test: Binding affinity to PKA catalytic subunit alpha by fluorescence polarization assay.
Test [13] deals with Serine/threonine-protein kinase PAK 4 (Homo sapiens) (UniProt O96013). Briefly: Inhibition of PAK4 at 100 nM relative to control. In short, it runs like this:
as §1

Protein kinase C beta type (Homo sapiens), sequence (P05771 2-671 limits assumed): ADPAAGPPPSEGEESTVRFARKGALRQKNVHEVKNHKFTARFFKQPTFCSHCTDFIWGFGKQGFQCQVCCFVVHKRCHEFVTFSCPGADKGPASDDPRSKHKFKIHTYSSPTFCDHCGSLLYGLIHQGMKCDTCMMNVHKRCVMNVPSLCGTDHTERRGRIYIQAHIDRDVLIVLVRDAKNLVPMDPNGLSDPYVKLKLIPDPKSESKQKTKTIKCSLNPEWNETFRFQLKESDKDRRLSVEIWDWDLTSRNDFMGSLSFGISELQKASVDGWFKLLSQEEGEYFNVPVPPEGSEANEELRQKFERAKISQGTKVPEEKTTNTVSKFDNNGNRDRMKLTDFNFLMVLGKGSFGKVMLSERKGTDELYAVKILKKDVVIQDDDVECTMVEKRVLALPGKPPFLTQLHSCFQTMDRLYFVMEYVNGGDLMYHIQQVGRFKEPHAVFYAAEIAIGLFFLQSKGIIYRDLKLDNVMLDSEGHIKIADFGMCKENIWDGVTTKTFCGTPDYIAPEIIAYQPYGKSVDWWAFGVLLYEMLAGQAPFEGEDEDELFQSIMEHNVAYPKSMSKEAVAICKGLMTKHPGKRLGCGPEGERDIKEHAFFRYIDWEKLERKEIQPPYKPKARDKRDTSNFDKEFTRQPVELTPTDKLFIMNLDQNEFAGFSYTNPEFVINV
Ribosomal protein S6 kinase beta-1 (Homo sapiens), sequence (P23443 whole entry, looked up): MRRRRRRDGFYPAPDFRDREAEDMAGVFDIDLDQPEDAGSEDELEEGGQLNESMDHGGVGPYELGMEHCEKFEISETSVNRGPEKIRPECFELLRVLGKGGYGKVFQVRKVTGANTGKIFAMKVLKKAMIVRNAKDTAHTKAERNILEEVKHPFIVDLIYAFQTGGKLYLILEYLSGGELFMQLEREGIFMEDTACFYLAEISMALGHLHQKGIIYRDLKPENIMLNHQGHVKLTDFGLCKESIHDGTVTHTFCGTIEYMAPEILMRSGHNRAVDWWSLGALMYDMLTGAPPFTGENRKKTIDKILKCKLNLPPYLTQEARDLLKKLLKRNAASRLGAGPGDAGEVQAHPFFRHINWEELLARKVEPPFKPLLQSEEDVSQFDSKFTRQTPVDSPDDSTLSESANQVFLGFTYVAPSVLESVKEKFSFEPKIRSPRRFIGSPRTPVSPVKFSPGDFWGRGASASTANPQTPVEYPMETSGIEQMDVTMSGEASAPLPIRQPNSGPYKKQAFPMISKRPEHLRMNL
Serine/threonine-protein kinase PAK 4 (Homo sapiens), sequence (O96013 whole entry, looked up): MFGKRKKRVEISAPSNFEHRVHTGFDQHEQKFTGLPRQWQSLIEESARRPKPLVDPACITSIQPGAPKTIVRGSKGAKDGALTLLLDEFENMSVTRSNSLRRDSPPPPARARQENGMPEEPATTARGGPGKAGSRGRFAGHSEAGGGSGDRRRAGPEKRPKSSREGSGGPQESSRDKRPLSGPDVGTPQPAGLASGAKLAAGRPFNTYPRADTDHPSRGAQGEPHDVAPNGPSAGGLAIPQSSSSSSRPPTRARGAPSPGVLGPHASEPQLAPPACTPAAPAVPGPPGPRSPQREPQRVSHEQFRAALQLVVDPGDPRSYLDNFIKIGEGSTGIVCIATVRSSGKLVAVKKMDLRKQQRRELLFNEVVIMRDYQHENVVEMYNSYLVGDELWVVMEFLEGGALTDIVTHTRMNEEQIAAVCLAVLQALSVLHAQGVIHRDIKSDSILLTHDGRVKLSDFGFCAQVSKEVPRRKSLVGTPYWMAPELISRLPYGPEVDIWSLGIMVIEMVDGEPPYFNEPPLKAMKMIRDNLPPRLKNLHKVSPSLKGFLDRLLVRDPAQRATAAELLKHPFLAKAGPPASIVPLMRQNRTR
Calcium/calmodulin-dependent protein kinase type 1D (Homo sapiens), sequence (Q8IU85 whole entry, looked up): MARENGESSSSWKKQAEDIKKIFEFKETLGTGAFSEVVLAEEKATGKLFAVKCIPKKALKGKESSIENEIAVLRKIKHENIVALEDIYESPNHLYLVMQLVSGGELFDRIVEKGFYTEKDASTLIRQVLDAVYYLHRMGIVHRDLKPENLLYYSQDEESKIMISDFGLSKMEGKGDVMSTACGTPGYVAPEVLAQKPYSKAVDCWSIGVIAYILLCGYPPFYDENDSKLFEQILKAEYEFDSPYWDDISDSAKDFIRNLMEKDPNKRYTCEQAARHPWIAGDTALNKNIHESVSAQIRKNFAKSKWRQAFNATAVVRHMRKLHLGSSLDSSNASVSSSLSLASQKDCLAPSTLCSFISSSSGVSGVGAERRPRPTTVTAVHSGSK
Rho-associated protein kinase 2 (Bos taurus), sequence (Q28021 whole entry, looked up): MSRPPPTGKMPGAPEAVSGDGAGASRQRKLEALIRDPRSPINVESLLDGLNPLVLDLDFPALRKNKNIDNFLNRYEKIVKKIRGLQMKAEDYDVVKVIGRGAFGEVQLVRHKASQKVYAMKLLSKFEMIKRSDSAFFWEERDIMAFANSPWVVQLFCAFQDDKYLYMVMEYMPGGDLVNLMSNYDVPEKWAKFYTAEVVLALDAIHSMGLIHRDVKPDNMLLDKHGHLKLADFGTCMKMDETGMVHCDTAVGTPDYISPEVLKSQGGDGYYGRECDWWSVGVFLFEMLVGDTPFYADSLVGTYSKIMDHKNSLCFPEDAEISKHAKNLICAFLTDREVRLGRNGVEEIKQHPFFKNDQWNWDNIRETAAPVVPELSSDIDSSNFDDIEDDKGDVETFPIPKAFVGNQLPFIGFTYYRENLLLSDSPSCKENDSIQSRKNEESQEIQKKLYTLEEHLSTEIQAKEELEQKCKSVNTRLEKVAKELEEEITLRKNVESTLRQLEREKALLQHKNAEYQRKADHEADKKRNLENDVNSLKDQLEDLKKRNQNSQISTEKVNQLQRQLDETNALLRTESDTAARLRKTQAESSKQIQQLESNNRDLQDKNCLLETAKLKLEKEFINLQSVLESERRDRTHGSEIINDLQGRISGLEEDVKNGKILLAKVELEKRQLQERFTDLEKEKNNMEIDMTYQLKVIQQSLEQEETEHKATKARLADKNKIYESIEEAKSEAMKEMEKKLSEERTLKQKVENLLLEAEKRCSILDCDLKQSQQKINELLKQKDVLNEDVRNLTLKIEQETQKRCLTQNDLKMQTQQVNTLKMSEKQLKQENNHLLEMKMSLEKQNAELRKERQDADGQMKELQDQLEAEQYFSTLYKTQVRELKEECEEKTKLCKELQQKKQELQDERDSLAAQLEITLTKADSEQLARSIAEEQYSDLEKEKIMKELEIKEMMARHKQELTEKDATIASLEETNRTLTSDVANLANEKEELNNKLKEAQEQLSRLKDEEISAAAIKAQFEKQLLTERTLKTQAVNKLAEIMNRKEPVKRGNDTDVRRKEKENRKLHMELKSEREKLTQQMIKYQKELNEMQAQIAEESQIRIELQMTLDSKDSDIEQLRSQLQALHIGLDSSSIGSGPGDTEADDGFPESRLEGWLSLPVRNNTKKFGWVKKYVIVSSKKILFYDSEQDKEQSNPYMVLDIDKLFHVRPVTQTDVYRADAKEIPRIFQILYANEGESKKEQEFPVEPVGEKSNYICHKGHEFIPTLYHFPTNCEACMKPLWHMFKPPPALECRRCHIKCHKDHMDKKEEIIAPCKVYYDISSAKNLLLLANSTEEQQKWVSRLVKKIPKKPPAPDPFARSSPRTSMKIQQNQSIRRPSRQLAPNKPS

For `N=C(N)NCCC[C@@H](NC(=O)[C@@H](CCCNC(=N)N)NC(=O)[C@@H](CCCNC(=N)N)NC(=O)[C@@H](CCCNC(=N)N)NC(=O)[C@@H](CCCNC(=N)N)NC(=O)[C@@H](CCCNC(=N)N)NC(=O)CCCCCNC(=O)[C@@H](CCCCN)NC(=O)CCCCCNC(=O)[C@H]1O[C@@H](n2cnc3c(N)ncnc32)[C@H](O)[C@@H]1O)C(N)=O` ({Adenosine(5'-uronoyl)-Ahx}-[dK][Ahx][dR][dR][dR][dR][dR][dR]-NH2), the inhibition was 96% in test [1]; 106% in test [3]; 58% in [4]; 28% in test [5]; 53% in test [6]; 37% in test [7]. The inhibition in test [8] amounted to 22%; in test [9] it was 35%; in test [10], 94%; in test [11], 104%; in test [13], 81%. Also, the Kd in [2] is under 1 nM; in test [12], under 0.5 nM.

The values above are taken from ChEMBL document CHEMBL1139385, “Structural analysis of ARC-type inhibitor (ARC-1034) binding to protein kinase A catalytic subunit and rational design of bisubstrate analogue inhibitors of basophilic protein kinases” (J Med Chem, 2009).
